Measured values taken from ChEMBL document CHEMBL2424592, “Epothilone D and its 9-Methyl analogues: combinatorial syntheses, conformation, and biological activities” (Eur J Med Chem, 2013).

Legend:
MCF7 = test: Cytotoxicity against human MCF7 cells after 72 hrs; format: functional, cell-based; conditions: MCF7, 72 h
Tubulin (Homo sapiens) = Tubulin (Homo sapiens) (UniProt P68371+Q9H4B7+P0DPH7+P68366+Q13509+Q71U36+P04350+Q3ZCM7+P07437+P68363+Q9BQE3+Q6PEY2+Q13885+Q9BVA1+Q9BUF5); test: Inhibition of tubulin polymerization (unknown origin) at 5 uM; format: protein-complex assay
Outline: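 Tubulin came from fresh animal brain (species not given), homogenized in cold MES buffer and purified through repeated cold (4 °C) and warm 105,000 g centrifugation cycles, then diluted to 2 mg/mL in MES. Cold tubulin was mixed with ATPNa2 (40 mmol/L stock) and compound. Polymerization was followed as OD350 every 3 min at 37 °C for 30 min.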

[1] = Cytotoxicity against human MCF7/ADR cells after 72 hrs; format: functional, cell-based; conditions: NCI/ADR-RES

Compound	IC50 (MCF7) [µM]	inhibition (Tubulin (Homo sapiens)) [%]	IC50 [1] [µM]
C/C1=C/C[C@@H](/C(C)=C/c2csc(C)n2)OC(=O)C[C@H](O)C(C)(C)C(=O)[C@H](C)[C@@H](O)[C@@H](C)[C@H](C)CC1	0.99	15.7	0.51
C/C1=C/C[C@@H](/C(C)=C/c2csc(C)n2)OC(=O)C[C@H](O)C(C)(C)C(=O)[C@H](C)[C@@H](O)[C@@H](C)[C@@H](C)CC1	35.4	8.5	
C/C1=C\C[C@@H](/C(C)=C/c2csc(C)n2)OC(=O)C[C@H](O)C(C)(C)C(=O)[C@H](C)[C@@H](O)[C@@H](C)[C@@H](C)CC1	93.4		> 100
C/C1=C/C[C@@H](/C(C)=C/c2csc(C)n2)OC(=O)C[C@H](O)C(C)(C)C(=O)[C@H](C)[C@@H](O)[C@@H](C)CCC1 [EPOTHILONE D]	0.014	43.3	0.01
C/C1=C\C[C@@H](/C(C)=C/c2csc(C)n2)OC(=O)C[C@H](O)C(C)(C)C(=O)[C@H](C)[C@@H](O)[C@@H](C)[C@H](C)CC1	7.7		7.3
